In one experiment the target is T1, Angiotensin II receptor (Rattus norvegicus, UniProt P29089+P25095+P35351).
T1 sequence (P29089 whole entry): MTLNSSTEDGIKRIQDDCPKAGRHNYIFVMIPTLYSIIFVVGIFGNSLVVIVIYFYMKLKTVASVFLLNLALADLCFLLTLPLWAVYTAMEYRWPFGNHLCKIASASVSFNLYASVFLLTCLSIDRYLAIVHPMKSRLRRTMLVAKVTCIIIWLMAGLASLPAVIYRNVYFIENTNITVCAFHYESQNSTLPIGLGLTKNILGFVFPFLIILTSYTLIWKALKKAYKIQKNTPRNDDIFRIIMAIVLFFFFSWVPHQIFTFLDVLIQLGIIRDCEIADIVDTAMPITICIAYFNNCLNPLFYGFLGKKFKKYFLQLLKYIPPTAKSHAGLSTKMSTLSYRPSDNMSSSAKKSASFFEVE
T1 sequence (P25095 whole entry): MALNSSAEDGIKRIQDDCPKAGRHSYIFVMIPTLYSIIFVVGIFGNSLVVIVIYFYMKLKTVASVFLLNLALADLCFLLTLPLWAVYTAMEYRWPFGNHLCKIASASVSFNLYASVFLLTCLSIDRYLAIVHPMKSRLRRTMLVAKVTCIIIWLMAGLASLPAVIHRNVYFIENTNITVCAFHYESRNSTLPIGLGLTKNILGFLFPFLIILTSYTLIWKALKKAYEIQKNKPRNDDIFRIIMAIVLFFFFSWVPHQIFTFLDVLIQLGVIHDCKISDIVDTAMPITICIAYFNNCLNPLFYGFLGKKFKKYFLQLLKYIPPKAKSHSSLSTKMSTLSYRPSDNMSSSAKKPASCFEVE
T1 sequence (P35351 whole entry): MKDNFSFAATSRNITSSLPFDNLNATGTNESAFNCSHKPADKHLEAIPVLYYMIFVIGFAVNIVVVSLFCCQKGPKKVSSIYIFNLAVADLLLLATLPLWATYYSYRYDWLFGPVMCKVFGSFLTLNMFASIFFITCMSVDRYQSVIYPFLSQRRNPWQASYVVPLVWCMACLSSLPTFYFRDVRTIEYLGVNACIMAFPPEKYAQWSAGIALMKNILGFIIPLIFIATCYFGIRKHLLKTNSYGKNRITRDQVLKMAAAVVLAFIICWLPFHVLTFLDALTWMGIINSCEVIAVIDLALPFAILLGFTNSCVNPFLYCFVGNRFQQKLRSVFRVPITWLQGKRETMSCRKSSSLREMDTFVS
The experiment in a line: Tested for the binding affinity using radioligand [125I]-Sar1 Ile8-AII in the rat adrenal capsular membranes (adrenal cortex). Format: cell membranes. In short, it runs like this:
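Membranes from rat adrenal capsules, homogenized in 50 mM Tris-HCl, washed by repeated 50000g spins at 4 °C, resuspended in pH 7.4 sodium phosphate assay buffer with NaCl, EDTA, PMSF, protease inhibitors, BSA and bacitracin. Nonspecific binding defined with 1 uM unlabeled peptide. Bound label separated by vacuum filtration. Ki fitted from replicate curves.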

For experiment [1], the target named is Angiotensin II receptor (Oryctolagus cuniculus). The experiment in a line: Tested for the antagonism of AII-induced contraction in rabbit endothelium-denuded aorta strips.

The term Ki denotes the equilibrium dissociation constant of an inhibitor or competing ligand from its target. Higher therefore signals lower affinity. Broadly, the pA2 is a measure of antagonist potency on a negative log scale. On to `CCCCc1nc(CO)c(Cl)n1Cc1ccc(-c2cccnc2C(=O)O)cc1`, for which the Ki on Angiotensin II receptor is greater than 10 µM. Also, the pA2 in experiment [1] was less than 5.

Regarding `CCCCc1nc(CO)c(Cl)n1Cc1ccc(-c2ncccc2C(=O)O)cc1`, the Ki at Angiotensin II receptor is greater than 10 µM. In addition, in experiment [1], the pA2 was less than 5.

Molecule `CCCCc1nc(Cl)c(CO)n1Cc1ccc(-c2ccoc2C(=O)O)cc1` gave a Ki on Angiotensin II receptor greater than 10 µM. The molecule further yielded a pA2 in experiment [1] of less than 5.

Turning to `CCCCc1nc(CO)c(Cl)n1Cc1ccc(-c2ccoc2C(=O)O)cc1`, the Ki at Angiotensin II receptor was greater than 10 µM. In experiment [1], this molecule showed a pA2 of 6.

At Angiotensin II receptor, `CCCCc1nc(Cl)c(CO)n1Cc1ccc(-c2ccccc2C(=O)O)o1` returned a Ki greater than 10 µM. Also, in experiment [1], the pA2 stood at 5.2.

On Angiotensin II receptor, `CCCCc1nc(Cl)c(CO)n1Cc1ccc(-c2ccsc2C(=O)O)cc1` returned an inhibition constant (Ki) of 14.5 µM. The pA2 in experiment [1] is given as less than 5.

Regarding `CCCCc1nc(Cl)c(CO)n1Cc1ccc(-c2ncccc2C(=O)O)cc1`, the Ki on Angiotensin II receptor is 9.8 µM. For the same molecule, the pA2 in experiment [1] is given as less than 5.

The molecule `CCCCc1nc(Cl)c(CO)n1Cc1ccc(-c2cccnc2C(=O)O)cc1` came in with a Ki on Angiotensin II receptor of 3.3 µM. The pA2 in experiment [1] is 6.1.

At Angiotensin II receptor, `CCCCc1nc(CO)c(Cl)n1Cc1ccc(-c2nc(C)sc2C(=O)O)cc1` yielded a Ki greater than 10 µM. In addition, the pA2 entry in experiment [1] is listed as “<= 5”.

Consider `CCCCc1nc(Cl)c(CO)n1Cc1ccc(-c2nc(C)sc2C(=O)O)cc1`, for which, on Angiotensin II receptor, the Ki was greater than 10 µM. In experiment [1], the pA2 is less than 5.

Regarding `CCCCc1nc(Cl)c(CO)n1Cc1ccc(-c2cnccc2C(=O)O)cc1`, the Ki at Angiotensin II receptor came out at 6.7 µM. Also, the pA2 in experiment [1] is listed as less than 5.

Molecule `CCCCc1nc(Cl)c(CO)n1Cc1ccc(-c2ccccc2C(=O)O)s1` came in with a Ki at Angiotensin II receptor greater than 10 µM. The same molecule returned a pA2 in experiment [1] of less than 5.

Source of the values: ChEMBL document CHEMBL1127862, “Nonpeptide angiotensin II receptor antagonists. Synthesis, in vitro activity, and molecular modeling studies of N-[(heterobiaryl)methyl] imidazoles” (J Med Chem, 1994).
